# Measured values as given in ChEMBL document CHEMBL4311987, “Discovery of novel allosteric site and covalent inhibitors of FBPase with potent hypoglycemic effects” (Eur J Med Chem, 2019).
# Target: Fructose-1,6-bisphosphatase 1 (Homo sapiens, UniProt P09467, R244A)
# Assay: Inhibition of human FBPase R243A mutant expressed in Escherichia coli BL21 (DE3) using FBP as substrate incubated for 5 mins by malachite green dye based spectrophotometry
# Summary of the method: (§1)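 Recombinant human FBPase (wild type or point mutants) was expressed in E. coli BL21 (DE3), purified and stored in 50% glycerol at -20 °C. Reactions ran 5 min at 37 °C, and released phosphate was read by malachite green.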
# Sequence of Fructose-1,6-bisphosphatase 1 (Homo sapiens, UniProt P09467, R244A) (P09467 2-338 R244A limits assumed): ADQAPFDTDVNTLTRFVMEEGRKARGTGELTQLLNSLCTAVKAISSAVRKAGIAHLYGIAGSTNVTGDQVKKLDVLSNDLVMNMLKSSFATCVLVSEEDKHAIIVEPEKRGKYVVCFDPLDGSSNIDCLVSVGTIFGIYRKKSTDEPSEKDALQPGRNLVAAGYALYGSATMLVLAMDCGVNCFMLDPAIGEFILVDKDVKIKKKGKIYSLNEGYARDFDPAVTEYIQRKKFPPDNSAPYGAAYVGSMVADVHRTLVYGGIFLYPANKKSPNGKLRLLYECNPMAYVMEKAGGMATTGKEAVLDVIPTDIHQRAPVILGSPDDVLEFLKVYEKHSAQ
row,Structure (SMILES),IC50 [nM]
1,CCOC(=O)C(C)(C)Oc1ccc(F)c(/C=C/[N+](=O)[O-])c1,17000
2,O=[N+]([O-])/C=C/c1cccc(F)c1,2200
3,N#Cc1ccc(/C=C/[N+](=O)[O-])cc1,680

# Target: Fructose-1,6-bisphosphatase 1 (Homo sapiens, UniProt P09467, S125A)
# Assay: Inhibition of human FBPase S124A mutant expressed in Escherichia coli BL21 (DE3) using FBP as substrate incubated for 5 mins by malachite green dye based spectrophotometry
# Summary of the method: as §1
# Sequence of Fructose-1,6-bisphosphatase 1 (Homo sapiens, UniProt P09467, S125A) (P09467 2-338 S125A limits assumed): as the sequence (P09467 2-338 R244A limits assumed) above, with S124A, A243R counted along it
row,Structure (SMILES),IC50 [nM]
1,CCOC(=O)C(C)(C)Oc1ccc(F)c(/C=C/[N+](=O)[O-])c1,24000
2,O=[N+]([O-])/C=C/c1cccc(F)c1,12000
3,N#Cc1ccc(/C=C/[N+](=O)[O-])cc1,1400

# Species on record: Homo sapiens
# Assay: Selectivity index, ratio of IC50 for human FBPase C183S mutant expressed in Escherichia coli BL21 (DE3) to IC50 for human FBPase expressed in Escherichia coli BL21 (DE3)
# Summary of the method: (§2)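 IC50 values for each FBPase point mutant and for wild-type human FBPase came from the same malachite-green assay. The index is mutant IC50 divided by wild-type IC50.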
row,Structure (SMILES),Ratio IC50
1,CCOC(=O)C(C)(C)Oc1ccc(F)c(/C=C/[N+](=O)[O-])c1,1.6
2,O=[N+]([O-])/C=C/c1cccc(F)c1,2.8
3,N#Cc1ccc(/C=C/[N+](=O)[O-])cc1,1.2

# Target: Fructose-1,6-bisphosphatase 1 (Homo sapiens, UniProt P09467, N126A)
# Assay: Inhibition of human FBPase N125A mutant expressed in Escherichia coli BL21 (DE3) using FBP as substrate incubated for 5 mins by malachite green dye based spectrophotometry
# Summary of the method: as §1
# Sequence of Fructose-1,6-bisphosphatase 1 (Homo sapiens, UniProt P09467, N126A) (P09467 2-338 N126A limits assumed): as the sequence (P09467 2-338 R244A limits assumed) above, with N125A, A243R counted along it
row,Structure (SMILES),IC50 [nM]
1,CCOC(=O)C(C)(C)Oc1ccc(F)c(/C=C/[N+](=O)[O-])c1,> 300000
2,O=[N+]([O-])/C=C/c1cccc(F)c1,> 200000
3,N#Cc1ccc(/C=C/[N+](=O)[O-])cc1,> 200000

# Species on record: Homo sapiens
# Assay: Selectivity index, ratio of IC50 for human FBPase C116S mutant expressed in Escherichia coli BL21 (DE3) to IC50 for human FBPase expressed in Escherichia coli BL21 (DE3)
# Summary of the method: as §2
row,Structure (SMILES),Ratio IC50
1,CCOC(=O)C(C)(C)Oc1ccc(F)c(/C=C/[N+](=O)[O-])c1,1.6
2,O=[N+]([O-])/C=C/c1cccc(F)c1,3.4
3,N#Cc1ccc(/C=C/[N+](=O)[O-])cc1,0.94

# Species on record: Homo sapiens
# Assay: Selectivity index, ratio of IC50 for human FBPase R243A mutant expressed in Escherichia coli BL21 (DE3) to IC50 for human FBPase expressed in Escherichia coli BL21 (DE3)
# Summary of the method: as §2
row,Structure (SMILES),Ratio IC50
1,CCOC(=O)C(C)(C)Oc1ccc(F)c(/C=C/[N+](=O)[O-])c1,28
2,O=[N+]([O-])/C=C/c1cccc(F)c1,6.9
3,N#Cc1ccc(/C=C/[N+](=O)[O-])cc1,1.9

# Target: Fructose-1,6-bisphosphatase 1 (Homo sapiens, UniProt P09467, C129S)
# Assay: Inhibition of human FBPase C128S mutant expressed in Escherichia coli BL21 (DE3) using FBP as substrate incubated for 5 mins by malachite green dye based spectrophotometry
# Summary of the method: as §1
# Sequence of Fructose-1,6-bisphosphatase 1 (Homo sapiens, UniProt P09467, C129S) (P09467 2-338 C129S limits assumed): as the sequence (P09467 2-338 R244A limits assumed) above, with C128S, A243R counted along it
row,Structure (SMILES),IC50 [nM]
1,CCOC(=O)C(C)(C)Oc1ccc(F)c(/C=C/[N+](=O)[O-])c1,> 500000
2,O=[N+]([O-])/C=C/c1cccc(F)c1,> 350000
3,N#Cc1ccc(/C=C/[N+](=O)[O-])cc1,> 350000

# Target: Fructose-1,6-bisphosphatase 1 (Homo sapiens, UniProt P09467, C39S)
# Assay: Inhibition of human FBPase C38S mutant expressed in Escherichia coli BL21 (DE3) using FBP as substrate incubated for 5 mins by malachite green dye based spectrophotometry
# Summary of the method: as §1
# Sequence of Fructose-1,6-bisphosphatase 1 (Homo sapiens, UniProt P09467, C39S) (P09467 2-338 C39S limits assumed): as the sequence (P09467 2-338 R244A limits assumed) above, with C38S, A243R counted along it
row,Structure (SMILES),IC50 [nM]
1,CCOC(=O)C(C)(C)Oc1ccc(F)c(/C=C/[N+](=O)[O-])c1,660
2,O=[N+]([O-])/C=C/c1cccc(F)c1,1200
3,N#Cc1ccc(/C=C/[N+](=O)[O-])cc1,490

# Target: Fructose-1,6-bisphosphatase 1 (Homo sapiens, UniProt P09467, C180S)
# Assay: Inhibition of human FBPase C179S mutant expressed in Escherichia coli BL21 (DE3) using FBP as substrate incubated for 5 mins by malachite green dye based spectrophotometry
# Summary of the method: as §1
# Sequence of Fructose-1,6-bisphosphatase 1 (Homo sapiens, UniProt P09467, C180S) (P09467 2-338 C180S limits assumed): as the sequence (P09467 2-338 R244A limits assumed) above, with C179S, A243R counted along it
row,Structure (SMILES),IC50 [nM]
1,CCOC(=O)C(C)(C)Oc1ccc(F)c(/C=C/[N+](=O)[O-])c1,3600
2,O=[N+]([O-])/C=C/c1cccc(F)c1,890
3,N#Cc1ccc(/C=C/[N+](=O)[O-])cc1,430

# Target: Fructose-1,6-bisphosphatase 1 (Homo sapiens, UniProt P09467, R255A)
# Assay: Inhibition of human FBPase R254A mutant expressed in Escherichia coli BL21 (DE3) using FBP as substrate incubated for 5 mins by malachite green dye based spectrophotometry
# Summary of the method: as §1
# Sequence of Fructose-1,6-bisphosphatase 1 (Homo sapiens, UniProt P09467, R255A) (P09467 2-338 R255A limits assumed): as the sequence (P09467 2-338 R244A limits assumed) above, with A243R, R254A counted along it
row,Structure (SMILES),IC50 [nM]
1,CCOC(=O)C(C)(C)Oc1ccc(F)c(/C=C/[N+](=O)[O-])c1,12000
2,O=[N+]([O-])/C=C/c1cccc(F)c1,8400
3,N#Cc1ccc(/C=C/[N+](=O)[O-])cc1,3600

# Species on record: Homo sapiens
# Assay: Selectivity index, ratio of IC50 for human FBPase C92S mutant expressed in Escherichia coli BL21 (DE3) to IC50 for human FBPase expressed in Escherichia coli BL21 (DE3)
# Summary of the method: as §2
row,Structure (SMILES),Ratio IC50
1,CCOC(=O)C(C)(C)Oc1ccc(F)c(/C=C/[N+](=O)[O-])c1,1
2,O=[N+]([O-])/C=C/c1cccc(F)c1,1.9
3,N#Cc1ccc(/C=C/[N+](=O)[O-])cc1,0.97

# Target: T1, Fructose-1,6-bisphosphatase 1 (Homo sapiens, UniProt P09467)
# T1 sequence (P09467 whole entry): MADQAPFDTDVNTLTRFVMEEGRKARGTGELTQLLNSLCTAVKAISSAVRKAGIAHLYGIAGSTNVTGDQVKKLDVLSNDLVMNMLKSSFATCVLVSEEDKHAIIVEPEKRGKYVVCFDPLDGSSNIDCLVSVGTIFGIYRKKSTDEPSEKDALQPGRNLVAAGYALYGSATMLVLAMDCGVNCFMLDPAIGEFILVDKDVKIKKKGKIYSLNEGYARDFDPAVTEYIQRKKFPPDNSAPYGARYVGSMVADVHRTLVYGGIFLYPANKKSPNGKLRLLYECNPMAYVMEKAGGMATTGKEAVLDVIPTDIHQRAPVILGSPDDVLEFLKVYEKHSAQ
# Assay: Inhibition of human FBPase expressed in Escherichia coli BL21 (DE3) using FBP as substrate incubated for 5 mins by malachite green dye based spectrophotometry
row,Structure (SMILES),IC50 [nM]
1,CCOC(=O)C(C)(C)Oc1ccc(F)c(/C=C/[N+](=O)[O-])c1,610
2,O=[N+]([O-])/C=C/c1cccc(F)c1,320
3,N#Cc1ccc(/C=C/[N+](=O)[O-])cc1,360

# Species on record: Homo sapiens
# Assay: Selectivity index, ratio of IC50 for human FBPase C38S mutant expressed in Escherichia coli BL21 (DE3) to IC50 for human FBPase expressed in Escherichia coli BL21 (DE3)
# Summary of the method: as §2
row,Structure (SMILES),Ratio IC50
1,CCOC(=O)C(C)(C)Oc1ccc(F)c(/C=C/[N+](=O)[O-])c1,1
2,O=[N+]([O-])/C=C/c1cccc(F)c1,3.8
3,N#Cc1ccc(/C=C/[N+](=O)[O-])cc1,1.4

# Species on record: Homo sapiens
# Assay: Selectivity index, ratio of IC50 for human FBPase N125A mutant expressed in Escherichia coli BL21 (DE3) to IC50 for human FBPase expressed in Escherichia coli BL21 (DE3)
# Summary of the method: as §2
row,Structure (SMILES),Ratio IC50
1,CCOC(=O)C(C)(C)Oc1ccc(F)c(/C=C/[N+](=O)[O-])c1,492
2,O=[N+]([O-])/C=C/c1cccc(F)c1,> 625
3,N#Cc1ccc(/C=C/[N+](=O)[O-])cc1,> 556

# Species on record: Homo sapiens
# Assay: Selectivity index, ratio of IC50 for human FBPase S124A mutant expressed in Escherichia coli BL21 (DE3) to IC50 for human FBPase expressed in Escherichia coli BL21 (DE3)
# Summary of the method: as §2
row,Structure (SMILES),Ratio IC50
1,CCOC(=O)C(C)(C)Oc1ccc(F)c(/C=C/[N+](=O)[O-])c1,39
2,O=[N+]([O-])/C=C/c1cccc(F)c1,37.8
3,N#Cc1ccc(/C=C/[N+](=O)[O-])cc1,3.8

# Species on record: Homo sapiens
# Assay: Selectivity index, ratio of IC50 for human FBPase C128S mutant expressed in Escherichia coli BL21 (DE3) to IC50 for human FBPase expressed in Escherichia coli BL21 (DE3)
# Summary of the method: as §2
row,Structure (SMILES),Ratio IC50
1,CCOC(=O)C(C)(C)Oc1ccc(F)c(/C=C/[N+](=O)[O-])c1,> 820
2,O=[N+]([O-])/C=C/c1cccc(F)c1,> 1010
3,N#Cc1ccc(/C=C/[N+](=O)[O-])cc1,> 1000

# Species on record: Homo sapiens
# Assay: Selectivity index, ratio of IC50 for human FBPase C281S mutant expressed in Escherichia coli BL21 (DE3) to IC50 for human FBPase expressed in Escherichia coli BL21 (DE3)
# Summary of the method: as §2
row,Structure (SMILES),Ratio IC50
1,CCOC(=O)C(C)(C)Oc1ccc(F)c(/C=C/[N+](=O)[O-])c1,1.5
2,O=[N+]([O-])/C=C/c1cccc(F)c1,7.2
3,N#Cc1ccc(/C=C/[N+](=O)[O-])cc1,1.7

# Target: Fructose-1,6-bisphosphatase 1 (Homo sapiens, UniProt P09467, C184S)
# Assay: Inhibition of human FBPase C183S mutant expressed in Escherichia coli BL21 (DE3) using FBP as substrate incubated for 5 mins by malachite green dye based spectrophotometry
# Summary of the method: as §1
# Sequence of Fructose-1,6-bisphosphatase 1 (Homo sapiens, UniProt P09467, C184S) (P09467 2-338 C184S limits assumed): as the sequence (P09467 2-338 R244A limits assumed) above, with C183S, A243R counted along it
row,Structure (SMILES),IC50 [nM]
1,CCOC(=O)C(C)(C)Oc1ccc(F)c(/C=C/[N+](=O)[O-])c1,970
2,O=[N+]([O-])/C=C/c1cccc(F)c1,920
3,N#Cc1ccc(/C=C/[N+](=O)[O-])cc1,440

# Species on record: Homo sapiens
# Assay: Selectivity index, ratio of IC50 for human FBPase Y258A mutant expressed in Escherichia coli BL21 (DE3) to IC50 for human FBPase expressed in Escherichia coli BL21 (DE3)
# Summary of the method: as §2
row,Structure (SMILES),Ratio IC50
1,CCOC(=O)C(C)(C)Oc1ccc(F)c(/C=C/[N+](=O)[O-])c1,4.8
2,O=[N+]([O-])/C=C/c1cccc(F)c1,19
3,N#Cc1ccc(/C=C/[N+](=O)[O-])cc1,4.2

# Species on record: Homo sapiens
# Assay: Selectivity index, ratio of IC50 for human FBPase R254A mutant expressed in Escherichia coli BL21 (DE3) to IC50 for human FBPase expressed in Escherichia coli BL21 (DE3)
# Summary of the method: as §2
row,Structure (SMILES),Ratio IC50
1,CCOC(=O)C(C)(C)Oc1ccc(F)c(/C=C/[N+](=O)[O-])c1,20
2,O=[N+]([O-])/C=C/c1cccc(F)c1,26
3,N#Cc1ccc(/C=C/[N+](=O)[O-])cc1,10

# Target: Fructose-1,6-bisphosphatase 1 (Homo sapiens, UniProt P09467, C282S)
# Assay: Inhibition of human FBPase C281S mutant expressed in Escherichia coli BL21 (DE3) using FBP as substrate incubated for 5 mins by malachite green dye based spectrophotometry
# Summary of the method: as §1
# Sequence of Fructose-1,6-bisphosphatase 1 (Homo sapiens, UniProt P09467, C282S) (P09467 2-338 C282S limits assumed): as the sequence (P09467 2-338 R244A limits assumed) above, with A243R, C281S counted along it
row,Structure (SMILES),IC50 [nM]
1,CCOC(=O)C(C)(C)Oc1ccc(F)c(/C=C/[N+](=O)[O-])c1,1300
2,O=[N+]([O-])/C=C/c1cccc(F)c1,2300
3,N#Cc1ccc(/C=C/[N+](=O)[O-])cc1,610

# Target: Fructose-1,6-bisphosphatase 1 (Homo sapiens, UniProt P09467, C117S)
# Assay: Inhibition of human FBPase C116S mutant expressed in Escherichia coli BL21 (DE3) using FBP as substrate incubated for 5 mins by malachite green dye based spectrophotometry
# Summary of the method: as §1
# Sequence of Fructose-1,6-bisphosphatase 1 (Homo sapiens, UniProt P09467, C117S) (P09467 2-338 C117S limits assumed): as the sequence (P09467 2-338 R244A limits assumed) above, with C116S, A243R counted along it
row,Structure (SMILES),IC50 [nM]
1,CCOC(=O)C(C)(C)Oc1ccc(F)c(/C=C/[N+](=O)[O-])c1,960
2,O=[N+]([O-])/C=C/c1cccc(F)c1,1100
3,N#Cc1ccc(/C=C/[N+](=O)[O-])cc1,330

# Species on record: Homo sapiens
# Assay: Selectivity index, ratio of IC50 for human FBPase C179S mutant expressed in Escherichia coli BL21 (DE3) to IC50 for human FBPase expressed in Escherichia coli BL21 (DE3)
# Summary of the method: as §2
row,Structure (SMILES),Ratio IC50
1,CCOC(=O)C(C)(C)Oc1ccc(F)c(/C=C/[N+](=O)[O-])c1,5.9
2,O=[N+]([O-])/C=C/c1cccc(F)c1,2.8
3,N#Cc1ccc(/C=C/[N+](=O)[O-])cc1,1.2

# Target: Fructose-1,6-bisphosphatase 1 (Homo sapiens, UniProt P09467, Y259A)
# Assay: Inhibition of human FBPase Y258A mutant expressed in Escherichia coli BL21 (DE3) using FBP as substrate incubated for 5 mins by malachite green dye based spectrophotometry
# Summary of the method: as §1
# Sequence of Fructose-1,6-bisphosphatase 1 (Homo sapiens, UniProt P09467, Y259A) (P09467 2-338 Y259A limits assumed): as the sequence (P09467 2-338 R244A limits assumed) above, with A243R, Y258A counted along it
row,Structure (SMILES),IC50 [nM]
1,CCOC(=O)C(C)(C)Oc1ccc(F)c(/C=C/[N+](=O)[O-])c1,2900
2,O=[N+]([O-])/C=C/c1cccc(F)c1,19000
3,N#Cc1ccc(/C=C/[N+](=O)[O-])cc1,1500
